Structures are written as SMILES. Values after ≈ are worked out from the molar mass of the structure shown.

This assay deals with P388. Put plainly: Cytotoxicity against mouse P388 cells. The class given is functional, cell-based. Put shortly: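 In vitro assay on P388 murine leukemia cells; cytotoxic activity expressed as IC50, reported in μg/mL.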

As usually defined, the IC50 is the point on the concentration scale where inhibition reaches its midpoint. The compound `C=C1C(=O)[C@@]23[C@@H](CC[C@@H]1[C@H]2O)[C@@]12C(=O)O[C@@H]3C[C@@H]1C(C)(C)CC[C@@H]2O` yielded an IC50 of 0.77 µg/mL (≈ 2.22 µM).

In turn, `C=C1C(=O)[C@@]23[C@H](O)C[C@@H]4[C@@](C)(COC(C)=O)CC[C@H](O)[C@@]4(C)[C@@H]2CC[C@@H]1[C@H]3O` registered a concentration for half-maximal inhibition (IC50) of 0.72 µg/mL (≈ 1.83 µM).

`C=C1C(=O)[C@@]23[C@H](O)C[C@@H]4[C@@](C)(CO)CC[C@H](O)[C@@]4(C)[C@@H]2CC[C@@H]1[C@H]3O`: the concentration for half-maximal inhibition (IC50) was found to be 0.92 µg/mL (≈ 2.63 µM). Consider `C=C1C(=O)[C@@]23[C@H](O)C[C@@H]4C(C)(C)CC[C@H](O)[C@@]4(C)[C@@H]2C[C@H](O)[C@@H]1[C@H]3O` [EXCISANIN A], for which 1.11 µg/mL (≈ 3.17 µM) corresponded to half-maximal inhibition (IC50). For the compound `C=C1C(=O)[C@@]23[C@H](O)C[C@@H]4C(C)(C)CC[C@H](O)[C@@]4(C)[C@@H]2C[C@H](OC(C)=O)[C@@H]1[C@H]3O` [EXCISANIN B], the IC50 came to 0.63 µg/mL (≈ 1.61 µM). The compound `C=C1C(=O)[C@]23[C@H](O)C[C@@H]4C(C)(C)CC[C@H](O)[C@]45CO[C@]2(O)[C@H]1CC[C@@H]53` [EXCISANIN H] gave an IC50 of 0.96 µg/mL (≈ 2.76 µM). For `C=C1C(=O)[C@@]23[C@H](O)C[C@@H]4C(C)(C)CCC[C@@]4(CO)[C@@H]2C[C@H](O)[C@@H]1[C@H]3O` [EXCISANIN I] the value was 0.87 µg/mL (≈ 2.48 µM); for `C=C1C(=O)[C@@]23[C@H](O)C[C@@H]4[C@@](C)(CO)CCC[C@@]4(CO)[C@@H]2CC[C@@H]1[C@H]3O` [EXCISANIN J], 0.92 µg/mL (≈ 2.63 µM); for `C=C1C(=O)[C@@]23[C@H](O)C[C@@H]4C(C)(C)CC[C@H](O)[C@@]4(COC(C)=O)[C@@H]2CC[C@@H]1[C@H]3O` [HENRYIN], 0.58 µg/mL (≈ 1.48 µM).

In turn, `C=C1C(=O)[C@@]23[C@H](O)C[C@@H]4C(C)(C)CC[C@H](O)[C@@]4(CO)[C@@H]2CC[C@@H]1[C@H]3O` [KAMEBAKAURIN] came in with an IC50 of 0.82 µg/mL (≈ 2.34 µM). This IC50 and that of the compound before are within 1.5-fold of each other. The compound `C=C1C(=O)[C@@]23[C@H](O)C[C@@H]4C(C)(C)CC[C@H](O)[C@@]4(C)[C@@H]2CC[C@@H]1[C@H]3O` [KAMEBANIN] displayed an IC50 of 0.69 µg/mL (≈ 2.06 µM). In the case of `C=C1C(=O)[C@]23[C@H](O)[C@H]1CC[C@H]2[C@@]12CO[C@@]3(O)C[C@@H]1C(C)(C)CC[C@@H]2O` [MEGATHYRIN A], the IC50 stood at 0.77 µg/mL (≈ 2.21 µM). For `C=C1C(=O)[C@@]23[C@H](O)C[C@@H]4[C@@](C)(CO)CCC[C@@]4(C)[C@@H]2C[C@H](O)[C@@H]1[C@H]3O` [RABDOKUNMIN C] the value was 1.06 µg/mL (≈ 3.02 µM). Compound `C=C1C(=O)[C@@]23[C@H](O)C[C@@H]4C(C)(C)CC[C@H](O)[C@@]4(CO)[C@@H]2C[C@H](O)[C@@H]1[C@H]3O` [RABDOSERRIN B] returned a half-maximal inhibitory concentration (IC50) of 1.01 µg/mL (≈ 2.76 µM). This IC50 and that of the compound before are within 1.5-fold of each other.

Source of the values: ChEMBL document CHEMBL1146498, “Excisanin H, a novel cytotoxic 14,20-epoxy-ent-kaurene diterpenoid, and three new ent-kaurene diterpenoids from Rabdosia excisa” (J Nat Prod, 2004).
